Drawing on ChEMBL document CHEMBL1123986, “Oral absorption of cephalosporin antibiotics. 2. Expanded structure-activity relationships of 7-(arylacetamido)-3-substituted cephalosporins” (1988), this text covers MIC for twelve molecules.

One assay deals with Klebsiella pneumoniae. The experiment in a line: Minimum inhibitory concentration against Klebsiella pneumoniae. Format: functional. Summed up:
(§1)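 Agar dilution MIC in μg/mL. […] Organisms not run are marked not tested.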

The test system of another assay is Escherichia coli. The experiment in a line: Minimum inhibitory concentration against Escherichia coli. Format: functional. The procedure, abridged: as §1
In the next assay the test system is Streptococcus pneumoniae. The experiment in a line: Minimum inhibitory concentration against Streptococcus pneumoniae. Format: functional. Summed up: as §1
The test system of the next assay is Salmonella typhi. The assay can be described thus: Minimum inhibitory concentration against Salmonella typhi. Format: functional, Salmonella enterica subsp. enterica serovar Typhi. Conditions: Salmonella enterica.
Assay [1] has as its system Haemophilus influenzae. The assay can be described thus: (§2) Minimum inhibitory concentration against Haemophilus influenzae. It is filed as functional. Summed up:
as §1

The next assay relates to Staphylococcus aureus. The assay can be described thus: Minimum inhibitory concentration against Staphylococcus aureus. It is filed as functional. Summed up:
as §1

The subject of assay [2] is Haemophilus influenzae. Described as §2. Format: functional. The procedure, abridged:
as §1
This is another data set of the same source.

For another assay, the system named is Klebsiella aerogenes. The assay can be described thus: Minimum inhibitory concentration against Enterobacter aerogenes. Format: functional. The procedure, abridged:
as §1

For another assay, the system named is Streptococcus pyogenes. The assay can be described thus: Minimum inhibitory concentration against Streptococcus pyogenes. Format: functional. Summed up: as §1

Values after ≈ are worked out from the molar mass of the structure shown. Some results are limits rather than exact numbers.

On to `O=C(Cc1csc2ccc(Cl)cc12)N[C@@H]1C(=O)N2C(C(=O)O)=C(Cl)CS[C@H]12`, for which the MIC against Klebsiella pneumoniae came out at 64 µg/mL (≈ 144 µM); in the assay on Escherichia coli, 128 µg/mL (≈ 289 µM); with Streptococcus pneumoniae it was 0.015 µg/mL (≈ 0.0338 µM); in the assay on Salmonella typhi it was 128 µg/mL (≈ 289 µM); in the assay with Haemophilus influenzae [1], 2 µg/mL (≈ 4.51 µM).
On to `CO/N=C/c1ccc(OCC(=O)N[C@@H]2C(=O)N3C(C(=O)O)=C(Cl)CS[C@H]23)cc1`, for which the MIC was over 128 µg/mL against Klebsiella pneumoniae; 0.25 µg/mL (≈ 0.587 µM) in the assay with Staphylococcus aureus; over 128 µg/mL in the assay with Escherichia coli; 1 µg/mL (≈ 2.35 µM) with Haemophilus influenzae [2]; over 128 µg/mL with Klebsiella aerogenes; 0.06 µg/mL (≈ 0.141 µM) in the assay on Streptococcus pneumoniae. For the same molecule, the MIC against Streptococcus pyogenes was 0.03 µg/mL (≈ 0.0704 µM); with Salmonella typhi, over 128 µg/mL; against Haemophilus influenzae [1], 4 µg/mL (≈ 9.39 µM).
With `O=C(COc1ccc([N+](=O)[O-])cc1)N[C@@H]1C(=O)N2C(C(=O)O)=C(Cl)CS[C@H]12`, the MIC is over 128 µg/mL against Klebsiella pneumoniae; 0.25 µg/mL (≈ 0.604 µM) against Staphylococcus aureus; over 128 µg/mL against Escherichia coli; 1 µg/mL (≈ 2.42 µM) against Haemophilus influenzae [2]; over 128 µg/mL in the assay on Klebsiella aerogenes; 0.03 µg/mL (≈ 0.0725 µM) against Streptococcus pneumoniae. Also, the MIC against Streptococcus pyogenes is 0.015 µg/mL (≈ 0.0362 µM); in the assay with Salmonella typhi, over 128 µg/mL; in the assay on Haemophilus influenzae [1], 2 µg/mL (≈ 4.83 µM).
Consider `CC1=C(C(=O)O)N2C(=O)[C@@H](NC(=O)Cc3csc4ccccc34)[C@H]2SC1`, for which the MIC with Klebsiella pneumoniae was over 128 µg/mL; in the assay on Staphylococcus aureus, 1 µg/mL (≈ 2.57 µM); in the assay with Escherichia coli, over 128 µg/mL; with Haemophilus influenzae [2], 1 µg/mL (≈ 2.57 µM); with Klebsiella aerogenes, over 128 µg/mL; with Streptococcus pneumoniae, 1 µg/mL (≈ 2.57 µM). The values for the MIC in the assay on Streptococcus pyogenes, against Salmonella typhi and with Haemophilus influenzae [1] were 0.5 µg/mL (≈ 1.29 µM), over 128 µg/mL and 32 µg/mL (≈ 82.4 µM), respectively.
Consider `O=C(Cc1ccccc1)N[C@@H]1C(=O)N2C(C(=O)O)=C(Cl)CS[C@H]12`, for which the MIC turned out to be 128 µg/mL (≈ 363 µM) in the assay on Klebsiella aerogenes, 0.125 µg/mL (≈ 0.354 µM) in the assay on Streptococcus pneumoniae and 4 µg/mL (≈ 11.3 µM) against Salmonella typhi.
As to `Nc1n[nH]c(SCC(=O)N[C@@H]2C(=O)N3C(C(=O)O)=C(Cl)CS[C@H]23)n1`, the MIC against Klebsiella pneumoniae is 8 µg/mL (≈ 20.5 µM); in the assay with Staphylococcus aureus, 4 µg/mL (≈ 10.2 µM); with Escherichia coli, 16 µg/mL (≈ 40.9 µM); against Haemophilus influenzae [2], 2 µg/mL (≈ 5.12 µM); against Klebsiella aerogenes, over 128 µg/mL; in the assay with Streptococcus pneumoniae it was 2 µg/mL (≈ 5.12 µM). In addition, the MIC was determined as 1 µg/mL (≈ 2.56 µM) against Streptococcus pyogenes, 8 µg/mL (≈ 20.5 µM) with Salmonella typhi and 4 µg/mL (≈ 10.2 µM) in the assay on Haemophilus influenzae [1].
As for `COc1ccc(CC(=O)N[C@@H]2C(=O)N3C(C(=O)O)=C(Cl)CS[C@H]23)cc1`, the MIC against Klebsiella pneumoniae is 32 µg/mL (≈ 83.6 µM); against Staphylococcus aureus it was 0.5 µg/mL (≈ 1.31 µM); in the assay with Escherichia coli, 64 µg/mL (≈ 167 µM); in the assay on Haemophilus influenzae [2], 1 µg/mL (≈ 2.61 µM); with Klebsiella aerogenes it was over 128 µg/mL; against Streptococcus pneumoniae, 0.125 µg/mL (≈ 0.327 µM). Moreover, the MIC stood at 0.125 µg/mL (≈ 0.327 µM) in the assay on Streptococcus pyogenes, 32 µg/mL (≈ 83.6 µM) with Salmonella typhi and 1 µg/mL (≈ 2.61 µM) in the assay with Haemophilus influenzae [1].
As to `O=C(Cc1ccc(O)cc1)N[C@@H]1C(=O)N2C(C(=O)O)=C(Cl)CS[C@H]12`, the MIC against Streptococcus pneumoniae was determined as 0.25 µg/mL (≈ 0.678 µM); in the assay on Salmonella typhi it was 8 µg/mL (≈ 21.7 µM).
For `COC1=C(C(=O)O)N2C(=O)[C@@H](NC(=O)Cc3noc(C(Cl)(Cl)Cl)n3)[C@H]2SC1`, the MIC was over 128 µg/mL against Klebsiella pneumoniae; 16 µg/mL (≈ 35 µM) against Staphylococcus aureus; over 128 µg/mL against Escherichia coli; 32 µg/mL (≈ 69.9 µM) in the assay on Haemophilus influenzae [2]; over 128 µg/mL against Klebsiella aerogenes; 4 µg/mL (≈ 8.74 µM) in the assay with Streptococcus pneumoniae. For the same molecule, the MIC is 4 µg/mL (≈ 8.74 µM) in the assay with Streptococcus pyogenes, over 128 µg/mL against Salmonella typhi and 32 µg/mL (≈ 69.9 µM) in the assay on Haemophilus influenzae [1].
Turning to `O=C(Cc1csc(-c2ccccc2)n1)N[C@@H]1C(=O)N2C(C(=O)O)=C(Cl)CS[C@H]12`, the MIC with Klebsiella aerogenes and against Salmonella typhi was over 128 µg/mL throughout.
As to `O=C(COc1ccccc1)N[C@@H]1C(=O)N2C(C(=O)O)=C(Cl)CS[C@H]12`, the figures for the MIC against Streptococcus pneumoniae and against Salmonella typhi were 0.125 µg/mL (≈ 0.339 µM) and 64 µg/mL (≈ 174 µM), respectively.
Consider `O=C(CSc1nccs1)N[C@@H]1C(=O)N2C(C(=O)O)=C(Cl)CS[C@H]12`, for which the MIC was 16 µg/mL (≈ 40.8 µM) against Klebsiella pneumoniae; 1 µg/mL (≈ 2.55 µM) in the assay with Staphylococcus aureus; 32 µg/mL (≈ 81.7 µM) against Escherichia coli; over 128 µg/mL against Klebsiella aerogenes; 0.5 µg/mL (≈ 1.28 µM) in the assay on Streptococcus pneumoniae; 0.25 µg/mL (≈ 0.638 µM) with Streptococcus pyogenes. In the assay with Salmonella typhi, this molecule displayed an MIC of 16 µg/mL (≈ 40.8 µM).
